Experimental data reported in ChEMBL document CHEMBL2163234, “Design and characterization of optimized adenosine A₂A/A₁ receptor antagonists for the treatment of Parkinson's disease” (J Med Chem, 2012).
Activity calls are given as the source filed them. The calls are words filed in the database; no cut-off is given here.

Columns and labels:
[1] = Volume of distribution at steady state in BALB/c mouse at 2 mg/kg, iv administered as single dose; format: ADME, organism-based; parameters: dose 2 mg/kg, route intravenous; settings: in vivo, read-out: Vdss
How it was run: (§1)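 Fasted animals (male Sprague-Dawley rats, male Balb/c mice, male and female cynomolgus monkeys) received a single iv dose or oral 10 mg/kg in 0.5% methylcellulose. Blood came from 3–4 animals per time point by orbital sinus (rats) or cardiac puncture (mice), or serially by venipuncture (monkeys). Plasma was acetonitrile-precipitated and analysed by LC-MS/MS (LOQ 0.7–2 ng/mL), with noncompartmental analysis.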

Rattus norvegicus [2] = test: Reversal of haloperidol-induced catalepsy in po dosed Sprague-Dawley rat dosed 60 mins before haloperidol challenge and measured 1 hr post dose; format: functional; settings: for minimal effective dose: read-out: MED
Rattus norvegicus [3] = test: Reversal of haloperidol-induced catalepsy in Sprague-Dawley rat assessed as time duration of anticataleptic activity at 1 mg/kg, po dosed 60 mins before haloperidol challenge and measured post dose
[4] = Volume of distribution at steady state in Sprague-Dawley rat at 2 mg/kg, iv administered as single dose; format: ADME, organism-based; parameters: dose 2 mg/kg, route intravenous; settings: in vivo, read-out: Vdss; how it was run: as §1
[5] = Clearance in BALB/c mouse at 2 mg/kg, iv and 10 mg/kg, po administered as single dose; format: ADME, organism-based; settings: in vivo; how it was run: as §1
[6] = Volume of distribution at steady state in cynomolgus monkey at 2 mg/kg, iv administered as single dose; format: ADME, organism-based, Macaca fascicularis; parameters: dose 2 mg/kg, route intravenous; settings: in vivo, read-out: Vdss; how it was run: as §1
[7] = Oral bioavailability in Sprague-Dawley rat at 10 mg/kg administered as single dose; format: ADME, organism-based; settings: in vivo; how it was run: as §1
[8] = Terminal half life in cynomolgus monkey at 10 mg/kg, po administered as single dose; format: ADME, organism-based, Macaca fascicularis; parameters: dose 10 mg/kg, route oral; settings: in vivo, read-out: beta t1/2 (converted); how it was run: as §1
Rattus norvegicus [9] = test: Antiparkinsonian activity in Wistar rat assessed as reversal of reserpine-induced akinesia administered orally 18 hrs before reserpine challenge and measured 60 mins post dose by spontaneous locomotor activity assay; settings: for minimal effective dose: po, read-out: MED
[10] = Clearance in Sprague-Dawley rat at 2 mg/kg, iv and 10 mg/kg, po administered as single dose; format: ADME, organism-based; settings: in vivo; how it was run: as §1
[11] = Terminal half life in Sprague-Dawley rat at 10 mg/kg, po administered as single dose; format: ADME, organism-based; parameters: dose 10 mg/kg, route oral; settings: in vivo, read-out: beta t1/2 (converted); how it was run: as §1
[12] = Oral bioavailability in cynomolgus monkey at 10 mg/kg administered as single dose; format: ADME, organism-based, Macaca fascicularis; settings: in vivo; how it was run: as §1
[13] = Half life in BALB/c mouse at 10 mg/kg, po administered as single dose; format: ADME, organism-based; parameters: dose 10 mg/kg, route oral; settings: in vivo; how it was run: as §1
[14] = Cmax in cynomolgus monkey plasma at 10 mg/kg, po administered as single dose; format: ADME, organism-based, Macaca fascicularis; parameters: dose 10 mg/kg, route oral; how it was run: as §1
Rattus norvegicus [15] = test: Antiparkinsonian activity in Sprague-Dawley rat 6-OHDA lesion model assessed as increase in number of contralateral rotations dosed orally 6 weeks post OHDA-challenge; format: functional, organism-based
How it was run: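 Rats receive 6-OHDA 12 μg unilaterally into the medial forebrain bundle. Inclusion required ≥125 contralateral rotations in 1 h after apomorphine 0.05 mg/kg sc. Design is within-subject, with drug 0.1–10.0 mg/kg po in 20% HPβCD after 30 min acclimation. Contralateral 360° turns are counted by a tethered optical sensor for 60 min. Mean ± SEM, n = 16, Tukey test.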

[16] = Clearance in cynomolgus monkey at 2 mg/kg, iv and 10 mg/kg, po administered as single dose; format: ADME, organism-based, Macaca fascicularis; settings: in vivo; how it was run: as §1
[17] = Cmax in Sprague-Dawley rat brain at 2 mg/kg, iv and 10 mg/kg, po administered as single dose; format: ADME, organism-based
How it was run: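 Tissue distribution: fasted male Sprague-Dawley rats get 10 mg/kg po in 0.5% methylcellulose. Four rats per time point are euthanized, and brain is weighed, homogenized in methanol, evaporated and reconstituted. Blood and plasma are acetonitrile-treated. Drug levels are measured by LC-MS/MS.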

Mus musculus [18] = test: Reversal of haloperidol-induced catalepsy in po dosed BALB/c mouse measured 1 hr post dose; format: functional; settings: for minimal effective dose: read-out: MED
How it was run: (§2)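 Fasted male Balb/c mice receive haloperidol 1 mg/kg sc in 0.3% tartaric acid/saline, then drug po in 0.5% methylcellulose 30 min later (0.1–10.0 mg/kg, or 10 mg/kg as % reversal). At 1 h post-dose, forepaws are placed on a bar 3.5 cm high and time in cataleptic position is recorded (max 60 s). Blinded; n = 8–12; mean ± SEM; Dunnett test.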

[19] = Cmax in BALB/c mouse plasma at 10 mg/kg, po administered as single dose; format: ADME, organism-based; parameters: dose 10 mg/kg, route oral; how it was run: as §1
Mus musculus [20] = test: Reversal of haloperidol-induced catalepsy in BALB/c mouse assessed as time duration of anticataleptic activity mouse at 10 mg/kg, po; format: functional
How it was run: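 Duration study: fasted male Balb/c mice are dosed with haloperidol 1 mg/kg sc, then drug 10 mg/kg po in 0.5% methylcellulose. Bar-test catalepsy time (max 60 s) is measured repeatedly at 30 min and at 1, 2 and 4 h after dosing. n = 8 per group; mean ± SEM; Dunnett test.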

Rattus norvegicus [21] = test: Antiparkinsonian activity in Sprague-Dawley rat 6-OHDA lesion model assessed as potentiation of 10 mg/kg, po L-DOPA-induced increase in number of contralateral rotations dosed orally 6 weeks post OHDA-challenge; format: functional; settings: 1008 h, read-out: MED
How it was run: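 Rats lesioned unilaterally in the medial forebrain bundle with 6-OHDA 12 μg were selected by apomorphine rotation (≥125 turns/h). Each rat serves as its own control, with randomized session days. Drug 0.1–10.0 mg/kg po (20% HPβCD) is given and followed 60 min later by L-DOPA 10 mg/kg po plus carbidopa, with rotations recorded over 120 min. Total contralateral turns reported; n = 16; Tukey test.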

[22] = Oral bioavailability in BALB/c mouse at 10 mg/kg administered as single dose; format: ADME, organism-based; settings: in vivo; how it was run: as §1
[23] = Cmax in Sprague-Dawley rat plasma at 10 mg/kg, po administered as single dose; format: ADME, organism-based; parameters: dose 10 mg/kg, route oral; how it was run: as §1
Mus musculus [24] = test: Antiparkinsonian activity in CF-1 mouse assessed as reversal of reserpine-induced akinesia administered orally 18 hrs before reserpine challenge and measured 60 mins post dose by spontaneous locomotor activity assay; settings: CF-1, po, read-out: MED
Adenosine receptor A2a = Adenosine receptor A2a (Homo sapiens, UniProt P29274); test: Antagonist activity at human Adenosine receptor A2a assessed as inhibition of cAMP production; format: functional
Adenosine receptor A1 = molecular target: T1, Adenosine receptor A1 (Homo sapiens, UniProt P30542); test: Antagonist activity at human Adenosine receptor A1 assessed as inhibition of cAMP production; format: functional
T1 sequence (P30542 whole entry): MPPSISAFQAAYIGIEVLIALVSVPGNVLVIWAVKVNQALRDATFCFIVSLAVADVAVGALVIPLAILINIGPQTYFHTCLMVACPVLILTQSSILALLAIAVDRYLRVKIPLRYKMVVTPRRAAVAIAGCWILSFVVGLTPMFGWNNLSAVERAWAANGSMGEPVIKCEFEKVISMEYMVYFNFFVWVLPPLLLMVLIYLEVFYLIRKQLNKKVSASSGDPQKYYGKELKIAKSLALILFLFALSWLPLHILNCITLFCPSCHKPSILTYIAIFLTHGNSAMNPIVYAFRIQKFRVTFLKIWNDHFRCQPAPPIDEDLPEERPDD

Mus musculus [25] = test: Reversal of haloperidol-induced catalepsy in BALB/c mouse at 10 mg/kg, po measured 1 hr post dose; format: functional; how it was run: as §2
[26] = Volume of distribution at steady state in cynomolgus monkey at 1 mg/kg, iv administered as single dose; format: ADME, organism-based, Macaca fascicularis; parameters: dose 1 mg/kg, route intravenous; settings: in vivo, read-out: Vdss; how it was run: as §1
[27] = Clearance in cynomolgus monkey at 1 mg/kg, iv and 10 mg/kg, po administered as single dose; format: ADME, organism-based, Macaca fascicularis; settings: in vivo; how it was run: as §1
Rattus norvegicus [28] = test: Reversal of haloperidol-induced catalepsy in Sprague-Dawley rat at 10 mg/kg, po dosed 60 mins before haloperidol challenge and measured 1 to 4 hrs post dose; format: functional, organism-based; parameters: dose 10 mg/kg

Adenosine receptor A2a, sequence (P29274 whole entry): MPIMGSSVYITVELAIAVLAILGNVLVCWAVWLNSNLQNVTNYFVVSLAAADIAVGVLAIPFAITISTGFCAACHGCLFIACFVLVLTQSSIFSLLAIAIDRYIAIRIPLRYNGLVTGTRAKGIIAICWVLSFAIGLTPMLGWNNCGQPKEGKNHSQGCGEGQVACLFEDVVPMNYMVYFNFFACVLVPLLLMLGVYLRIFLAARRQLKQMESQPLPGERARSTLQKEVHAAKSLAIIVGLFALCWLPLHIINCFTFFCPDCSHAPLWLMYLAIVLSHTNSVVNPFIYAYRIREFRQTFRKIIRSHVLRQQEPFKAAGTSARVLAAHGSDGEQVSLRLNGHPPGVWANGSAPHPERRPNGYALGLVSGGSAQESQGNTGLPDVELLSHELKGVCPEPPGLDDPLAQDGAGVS

## Nc1nc(-c2ccccc2)c2c(n1)-c1cc(OCCN3CCOCC3)ccc1C2=O
[1]
  Vd: 5 L/kg
Rattus norvegicus [2]
  Activity: Dose-dependent effect
  ED50: 0.3 mg/kg
  minimal effective dose: 1 mg/kg
Rattus norvegicus [3]
  Time: 4 h
[4]
  Vd: 1 L/kg
[5]
  clearance: 97 mL/min/kg
[6]
  Vd: 2 L/kg
[7]
  bioavailability: 18%
[8]
  half-life: 5.5 h
Rattus norvegicus [9]
  Activity: Dose-dependent effect
  minimal effective dose: 1 mg/kg
[10]
  clearance: 19 mL/min/kg
[11]
  half-life: 1.2 h
[12]
  bioavailability: 55%
[13]
  half-life: 1.1 h
[14]
  Cmax: 2770 nM
Rattus norvegicus [15]
  Activity: Dose-dependent effect
[16]
  clearance: 7 mL/min/kg
[17]
  Cmax: 4160 nM
Mus musculus [18]
  ED50: < 0.1 mg/kg
  minimal effective dose: 0.1 mg/kg
[19]
  Cmax: 1080 nM
Mus musculus [20]
  Time: 4 h
Rattus norvegicus [21]
  minimal effective dose: 1 mg/kg
[22]
  bioavailability: 61%
[23]
  Cmax: 1650 nM
Mus musculus [24]
  minimal effective dose: 1 mg/kg

## Nc1nc(-c2ccccc2)c2c(n1)-c1cc(C(F)(F)c3cccnc3)ccc1C2=O
Adenosine receptor A2a
  Ki: 1.6 nM
Adenosine receptor A1
  Ki: 29.3 nM
Mus musculus [25]
  Activity: <50%

## Nc1nc(-c2ccccc2)c2c(n1)-c1cc(C(=O)c3cccnc3)ccc1C2=O
Adenosine receptor A2a
  Ki: 0.5 nM
Adenosine receptor A1
  Ki: 1.8 nM
Mus musculus [25]
  Activity: <50%

## CC1CC[C@@H](C)N1Cc1ccc2c(c1)-c1nc(N)nc(-c3ccccc3)c1C2=O (mixture of isomers)
Adenosine receptor A2a
  Ki: 13.1 nM
Adenosine receptor A1
  Ki: 37.3 nM
Mus musculus [18]
  ED50: 3.2 mg/kg

## CN1CCN(C(=O)c2ccc3c(c2)-c2nc(N)nc(-c4ccccc4)c2C3=O)CC1
[1]
  Vd: 11 L/kg
Rattus norvegicus [2]
  Activity: Dose-dependent effect
  ED50: 0.6 mg/kg
  minimal effective dose: 1 mg/kg
[4]
  Vd: 6 L/kg
[5]
  clearance: 37 mL/min/kg
[6]
  Vd: 4 L/kg
[7]
  bioavailability: 45%
[8]
  half-life: 4.3 h
Rattus norvegicus [9]
  Activity: Dose-dependent effect
  minimal effective dose: 1 mg/kg
[10]
  clearance: 52 mL/min/kg
[11]
  half-life: 3.6 h
[12]
  bioavailability: 47%
[13]
  half-life: 3.8 h
[14]
  Cmax: 1460 nM
Rattus norvegicus [15]
  Activity: Dose-dependent effect
[16]
  clearance: 15 mL/min/kg
[17]
  Cmax: 459 nM
Mus musculus [18]
  ED50: 0.4 mg/kg
  minimal effective dose: 1 mg/kg
[19]
  Cmax: 1700 nM
Mus musculus [20]
  Time: 4 h
Rattus norvegicus [21]
  minimal effective dose: 1 mg/kg
[22]
  bioavailability: 41%
[23]
  Cmax: 968 nM
Mus musculus [24]
  minimal effective dose: 1 mg/kg

## Nc1nc(-c2ccccc2)c2c(n1)-c1cc(Cc3ccncc3F)ccc1C2=O
Adenosine receptor A2a
  Ki: 0.7 nM
Adenosine receptor A1
  Ki: 2.5 nM
Mus musculus [25]
  Activity: 100%

## N#Cc1cncc(Cc2ccc3c(c2)-c2nc(N)nc(-c4ccccc4)c2C3=O)c1
Adenosine receptor A2a
  Ki: 1.4 nM
Adenosine receptor A1
  Ki: 5.2 nM
Mus musculus [25]
  Activity: 100%
Mus musculus [20]
  Time: 2 h

## Nc1nc(-c2ccccc2)c2c(n1)-c1cc(CN3CCCC3)ccc1C2=O
[1]
  Vd: 13 L/kg
[4]
  Vd: 7 L/kg
[5]
  clearance: 440 mL/min/kg
[10]
  clearance: 85 mL/min/kg
[26]
  Vd: 7 L/kg
[27]
  clearance: 56 mL/min/kg
Mus musculus [18]
  ED50: 0.2 mg/kg
Rattus norvegicus [28]
  Activity: Active

## Nc1nc(-c2ccccc2)c2c(n1)-c1cc(CN3C4CCC3CC4)ccc1C2=O
Adenosine receptor A2a
  Ki: 3.1 nM
Adenosine receptor A1
  Ki: 223 nM
Mus musculus [18]
  ED50: 1 mg/kg

## Nc1nc(-c2ccccc2)c2c(n1)-c1cc(Cc3cccnc3)ccc1C2=O
Adenosine receptor A2a
  Ki: 0.3 nM
Adenosine receptor A1
  Ki: 2.4 nM
Mus musculus [18]
  ED50: < 1 mg/kg
Mus musculus [20]
  Time: 4 h

## Nc1nc(-c2ccccc2)c2c(n1)-c1cc(Cc3cncc(F)c3)ccc1C2=O
Adenosine receptor A2a
  Ki: 1.3 nM
Adenosine receptor A1
  Ki: 6 nM
Mus musculus [25]
  Activity: 100%

## Nc1nc(-c2ccccc2)c2c(n1)-c1cc(Cc3cnccc3Cl)ccc1C2=O
Adenosine receptor A2a
  Ki: 0.1 nM
Adenosine receptor A1
  Ki: 0.5 nM
Mus musculus [25]
  Activity: 100%
